In brackets after ≈: the same amount, converted by molar mass. Activity calls are given as the source filed them. No cut-off for these calls is given here. Residues, ends and D or L forms follow the SMILES beside them.
Legend:
Enterobacter cloacae = test: Antibacterial activity against Enterobacter cloacae isolate 1383251 incubated for 18 hrs by spectrophotometry; type: functional; conditions: isolate 1383251, 18 h
Procedure, shortened: (§1)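 Broth microdilution per CLSI in Mueller-Hinton broth. Three colonies grown overnight in MHB at 37 °C, 200 rpm; final inoculum 2-5 x 10^5 CFU/mL. Peptides tested at 2 to 32 μM, chloramphenicol as positive control at the same concentrations. Incubated 18 h at 37 °C, OD600 read. MIC taken as lowest inhibiting concentration; three independent experiments.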

Pseudomonas aeruginosa [1] = test: Antibacterial activity against bioluminescent Pseudomonas aeruginosa H1001 incubated for 4 hrs by luminescence based assay; type: functional; conditions: H1001, 4 h
Procedure, shortened: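 Crude peptides released from cellulose spots, two-fold diluted in BM2 (62 mM potassium phosphate pH 7, 2 mM MgSO4, 10 μM FeSO4, 0.4% glucose). Strain fliC::luxCDABE grown in LB to OD600 0.4, diluted 4:100 into BM2, mixed 1:1 with peptide (128 to 2 μM). Shaken 50 rpm, 4 h, 37 °C. Activity scored as luminescence reduction versus untreated cells.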

HT-29 = test: Cytotoxicity in human HT-29 cells assessed as reduction in cell viability incubated for 2 hrs by MTT assay; type: functional, cell-based; conditions: HT-29, 2 h
Staphylococcus aureus [2] = test: Antibacterial activity against Staphylococcus aureus ATCC 12600 incubated for 18 hrs by spectrophotometry; type: functional; conditions: ATCC 12600, 18 h; procedure, shortened: as §1
HUVEC = test: Cytotoxicity in HUVEC assessed as reduction in cell viability incubated for 2 hrs by MTT assay; type: cell-based; conditions: Homo sapiens
Procedure, shortened: (§2)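 Cells grown at 37 °C, 5% CO2, passages 2–10, seeded 5 x 10^3 cells/well, attached 24 h. Media refreshed, then peptides added at final 0.781 to 100 μM. Viability reagent added after 2 h, followed by 4 h further incubation. Supernatant replaced by DMSO, absorbance read at 600 nm. Three independent experiments.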

Klebsiella pneumoniae [3] = test: Antibacterial activity against Klebsiella pneumoniae ATCC 13883 incubated for 18 hrs by spectrophotometry; type: functional; conditions: ATCC 13883, 18 h; procedure, shortened: as §1
Pseudomonas aeruginosa [4] = test: Antibacterial activity against Pseudomonas aeruginosa PA14 incubated for 18 hrs by spectrophotometry; type: functional; conditions: PA14, 18 h; procedure, shortened: as §1
Pseudomonas aeruginosa [5] = test: Antibacterial activity against Pseudomonas aeruginosa PA14 infected in CD-1 IGS mouse model of scarification skin infection assessed as reduction in bacterial counts at 64 uM measured on day 2 post-infection relative to control; type: functional
Procedure, shortened: (§3)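 Six-week-old female CD-1 IGS mice under isoflurane, back shaved, superficial skin abrasions sparing the dermis. Five minutes later, 5 x 10^7 CFU in 50 μL PBS applied to the wound. Two days later, peptide applied to the same area at 64 µM in 20 µL. Infected skin excised and homogenized for CFU counts two and four days post-infection. Four mice per group, two independent experiments; one-way ANOVA with Dunnett's test.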

Staphylococcus aureus [6] = test: Antibacterial activity against Staphylococcus aureus ATCC 25923 incubated for 18 hrs by spectrophotometry; type: functional; conditions: ATCC 25923, 18 h
Procedure, shortened: (§4)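 Broth microdilution per CLSI in Mueller-Hinton broth; inocula from three colonies grown overnight at 37 °C, 200 rpm; final 2-5 x 10^5 CFU/mL. Peptides tested at 2 to 32 μM; chloramphenicol at same concentrations as positive control. Plates incubated 37 °C, 18 h; growth read at 600 nm. Three independent experiments.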

Pseudomonas aeruginosa [7] = test: Antibacterial activity against Pseudomonas aeruginosa PA14 infected in CD-1 IGS mouse model of scarification skin infection assessed as reduction in bacterial counts at 64 uM measured on day 2 to 4 post-infection relative to control; type: functional, organism-based; conditions: TDE = time-dependent effect; procedure, shortened: as §3
Klebsiella pneumoniae [8] = test: Antibacterial activity against KPC+ Klebsiella pneumoniae isolate 001825971 incubated for 18 hrs by spectrophotometry; type: functional; conditions: isolate 001825971, 18 h; procedure, shortened: as §1
Escherichia coli [9] = test: Antibacterial activity against Escherichia coli ATCC 25922 incubated for 18 hrs by spectrophotometry; type: functional; conditions: ATCC 25922, 18 h; procedure, shortened: as §1
3T3-L1 = test: Cytotoxicity in mouse 3T3L1 cells assessed as reduction in cell viability incubated for 2 hrs by MTT assay; type: cell-based; conditions: 3T3-L1, 2 h; procedure, shortened: as §2
MCF7 = test: Cytotoxicity in human MCF7 cells assessed as reduction in cell viability incubated for 2 hrs by MTT assay; type: functional, cell-based; conditions: MCF7, 2 h
PC-3 = test: Cytotoxicity in human PC3 cells assessed as reduction in cell viability incubated for 2 hrs by MTT assay; type: functional, cell-based; conditions: PC-3, 2 h
Staphylococcus aureus [10] = test: Antibacterial activity against methicillin-resistant Staphylococcus aureus isolate 713623 incubated for 18 hrs by spectrophotometry; type: functional; conditions: isolate 713623, 18 h; procedure, shortened: as §4
Acinetobacter baumannii = test: Antibacterial activity against Acinetobacter baumannii isolate 003326263 incubated for 18 hrs by spectrophotometry; type: functional; conditions: isolate 003326263, 18 h; procedure, shortened: as §1
Pseudomonas aeruginosa [11] = test: Antibiofilm activity against 2 day-old preformed Pseudomonas aeruginosa PAO1 assessed as induction of biofilm eradication at 16 uM incubated for 24 hrs by SYTO-9 dye based by confocal microscopy; type: functional, organism-based
Procedure, shortened: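 Flow-cell biofilms: chambers inoculated with overnight culture diluted to OD600 ~0.5, grown in BM2 with 0.4% glucose. Established biofilms then given continuous flow of peptide at 16 µM in BM2 for 24 h. Stained with SYTO-9 (live) and propidium iodide (dead), imaged by confocal microscopy with 3D reconstruction. Two independent experiments.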

[12] = Induction of hemolysis in human RBC at 100 uM incubated for 1 hr relative to control; type: cell-based, Erythrocyte; conditions: red blood cells (RBC), read-out: Activity
Procedure, shortened: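 Human erythrocytes from healthy volunteers, washed three times in PBS, used as a 0.25% suspension in PBS. Peptides serially diluted, top concentration 100 μM per well. Incubated 1 h at 37 °C, then centrifuged, and supernatant absorbance read at 415 nm. PBS was the negative control and 1% Triton X-100 the 100% lysis control. Three replicates.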

Pseudomonas aeruginosa [13] = test: Antibacterial activity against Pseudomonas aeruginosa PA14 infected in CD-1 IGS mouse model of scarification skin infection assessed as reduction in bacterial counts at 64 uM measured on day 4 post-infection relative to control; type: functional; procedure, shortened: as §3
Pseudomonas aeruginosa [14] = test: Antibacterial activity against Pseudomonas aeruginosa PAO1 incubated for 18 hrs by spectrophotometry; type: functional; conditions: PAO1, 18 h; procedure, shortened: as §1
Escherichia coli [15] = test: Antibacterial activity against Escherichia coli BL21 incubated for 18 hrs by spectrophotometry; type: functional; conditions: BL21, 18 h; procedure, shortened: as §1
Escherichia coli [16] = test: Antibacterial activity against KPC+ Escherichia coli isolate 001812446 incubated for 18 hrs by spectrophotometry; type: functional; conditions: isolate 001812446, 18 h; procedure, shortened: as §1

Row | SMILES | MIC (Enterobacter cloacae) | MIC (Pseudomonas aeruginosa [1]) | IC50 (HT-29) | MIC (Staphylococcus aureus [2]) | IC50 (HUVEC) | MIC (Klebsiella pneumoniae [3]) | MIC (Pseudomonas aeruginosa [4]) | fold change (FC) (Pseudomonas aeruginosa [5]) | MIC (Staphylococcus aureus [6]) | Activity (Pseudomonas aeruginosa [7]) | MIC (Klebsiella pneumoniae [8]) | MIC (Escherichia coli [9]) | IC50 (3T3-L1) | IC50 (MCF7) | IC50 (PC-3) | MIC (Staphylococcus aureus [10]) | MIC (Acinetobacter baumannii) | Activity (Pseudomonas aeruginosa [11]) | hemolysis at 1 h, 100 µM [12] | MIC (Pseudomonas aeruginosa [14]) | also measured
1 | CC[C@H](C)[C@H](NC(=O)[C@H](CCCCN)NC(=O)[C@H](CCCCN)NC(=O)[C@@H](NC(=O)[C@H](CCCCN)NC(=O)[C@H](C)NC(=O)[C@H](C)NC(=O)[C@H](CC(C)C)NC(=O)[C@H](CCCNC(=N)N)NC(=O)[C@H](CCCCN)NC(=O)[C@H](CC(C)C)NC(=O)[C@@H](NC(=O)[C@@H](N)CCCCN)[C@@H](C)CC)[C@@H](C)CC)C(=O)N[C@@H](CC(C)C)C(=O)O (H-KILKRLAAKIKKIL-OH) | > 32 µM | 4 µM (≈ 6.54 µg/mL) | > 100 µM | 4 µM (≈ 6.54 µg/mL) | > 100 µM | 8 µM (≈ 13.1 µg/mL) | 4 µM (≈ 6.54 µg/mL) | 100 | > 32 µM | Tde | > 32 µM | 4 µM (≈ 6.54 µg/mL) | > 100 µM | > 100 µM | > 100 µM | > 32 µM | > 32 µM | Active | 3% | 4 µM (≈ 6.54 µg/mL) | fold change (FC) (Pseudomonas aeruginosa [13]): 1000; MIC (Escherichia coli [15]): 2 µM (≈ 3.27 µg/mL); MIC (Escherichia coli [16]): 8 µM (≈ 13.1 µg/mL)
2 | CC[C@H](C)[C@H](N)C(=O)N[C@@H](CCCCN)C(=O)N[C@@H](CC(C)C)C(=O)N[C@@H](CC(C)C)C(=O)N[C@@H](C)C(=O)N[C@@H](CCCNC(=N)N)C(=O)N[C@H](C(=O)N[C@@H](C)C(=O)N[C@@H](CC(C)C)C(=O)N[C@@H](CCCCN)C(=O)N[C@H](C(=O)N[C@@H](CCCCN)C(=O)N[C@H](C(=O)N[C@@H](CC(C)C)C(=O)O)[C@@H](C)CC)[C@@H](C)CC)[C@@H](C)CC (H-IKLLARIALKIKIL-OH) |  | 30 µM (≈ 48.2 µg/mL) |  |  |  |  |  |  |  |  |  |  |  |  |  |  |  |  |  |  | 
3 | CC[C@H](C)[C@H](N)C(=O)N[C@@H](CC(N)=O)C(=O)N[C@@H](CC(C)C)C(=O)N[C@@H](CCCCN)C(=O)N[C@@H](C)C(=O)N[C@@H](CC(C)C)C(=O)N[C@@H](C)C(=O)N[C@@H](C)C(=O)N[C@@H](CC(C)C)C(=O)N[C@@H](C)C(=O)N[C@@H](CCCCN)C(=O)N[C@@H](CCCCN)C(=O)N[C@H](C(=O)N[C@@H](CC(C)C)C(=O)O)[C@@H](C)CC | > 32 µM |  | 25 µM | 8 µM (≈ 11.8 µg/mL) | 50 µM | > 32 µM | 8 µM (≈ 11.8 µg/mL) | 100 | > 32 µM | Tde | > 32 µM | 32 µM (≈ 47.4 µg/mL) | 12.5 µM | 25 µM | 12.5 µM | > 32 µM | > 32 µM | inactive | 45% | 8 µM (≈ 11.8 µg/mL) | Activity (Pseudomonas aeruginosa [13]): Active; MIC (Escherichia coli [15]): 2 µM (≈ 2.96 µg/mL); MIC (Escherichia coli [16]): > 32 µM
4 | CC[C@H](C)[C@H](N)C(=O)N[C@@H](CC(N)=O)C(=O)N[C@@H](CCCCN)C(=O)N[C@H](C(=O)N[C@@H](C)C(=O)N[C@@H](CC(C)C)C(=O)N[C@@H](CCCNC(=N)N)C(=O)N[C@H](C(=O)N[C@@H](CC(C)C)C(=O)N[C@@H](C)C(=O)N[C@@H](CCCCN)C(=O)N[C@H](C(=O)N[C@H](C(=O)N[C@@H](CC(C)C)C(=O)O)[C@@H](C)CC)[C@@H](C)CC)[C@@H](C)CC)[C@@H](C)CC (H-INKIALRILAKIIL-OH) |  | 30 µM (≈ 47.8 µg/mL) |  |  |  |  |  |  |  |  |  |  |  |  |  |  |  |  |  |  | 
5 | CC[C@H](C)[C@H](NC(=O)[C@H](CCCCN)NC(=O)[C@H](C)NC(=O)[C@H](C)NC(=O)[C@H](CC(C)C)NC(=O)[C@H](CCCNC(=N)N)NC(=O)[C@H](CC(C)C)NC(=O)[C@H](C)NC(=O)[C@H](CC(C)C)NC(=O)[C@H](CCCCN)NC(=O)[C@H](CC(C)C)NC(=O)[C@H](CCCCN)NC(=O)[C@H](CCCCN)NC(=O)[C@H](CCSC)NC(=O)[C@@H]1CCCN1)C(=O)N[C@@H](C)C(=O)N1CCC[C@H]1C(=O)N[C@H](C(=O)N[C@@H](Cc1c[nH]c2ccccc12)C(=O)O)C(C)C (H-PMKKLKLALRLAAKIAPVW-OH) |  |  |  |  |  |  |  | 100 |  |  |  |  |  |  |  |  |  |  |  |  | 
6 | CC[C@H](C)[C@H](N)C(=O)N[C@@H](CC(N)=O)C(=O)N[C@@H](CC(C)C)C(=O)N[C@@H](CCCCN)C(=O)N[C@@H](CCCCN)C(=O)N[C@@H](CC(C)C)C(=O)N[C@@H](C)C(=O)N[C@@H](C)C(=O)N[C@@H](CCCNC(=N)N)C(=O)N[C@H](C(=O)N[C@@H](CCCCN)C(=O)N[C@@H](CCCCN)C(=O)N[C@@H](CCCCN)C(=O)N[C@H](C(=O)O)[C@@H](C)CC)[C@@H](C)CC (H-INLKKLAARIKKKI-OH) | > 32 µM | 4 µM (≈ 6.55 µg/mL) | > 100 µM | 4 µM (≈ 6.55 µg/mL) | > 100 µM | > 32 µM | 4 µM (≈ 6.55 µg/mL) | 100 | 8 µM (≈ 13.1 µg/mL) | Tde | > 32 µM | 4 µM (≈ 6.55 µg/mL) | > 100 µM | > 100 µM | > 100 µM | 8 µM (≈ 13.1 µg/mL) | > 32 µM | Active | 8% | 4 µM (≈ 6.55 µg/mL) | Activity (Pseudomonas aeruginosa [13]): Active; MIC (Escherichia coli [15]): 2 µM (≈ 3.27 µg/mL); MIC (Escherichia coli [16]): 8 µM (≈ 13.1 µg/mL)

From ChEMBL document CHEMBL4373721, “Computer-Aided Design of Mastoparan-like Peptides Enables the Generation of Nontoxic Variants with Extended Antibacterial Properties” (J Med Chem, 2019)
